The target in one test is PHD finger protein 23 (Homo sapiens, UniProt Q9BUL5). Nature of the test: Inhibition of PHF23 (unknown origin) after 30 mins by AlphaScreen assay. The gist of the method:
(§1)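 AlphaScreen competition with histone peptide. Compounds in 3-fold, 10-point dilutions, top 10 or 30 μM; buffer 20 mM Tris pH 8.0, 25 mM NaCl, 2 mM DTT, 0.05% Tween-20. Protein-peptide mix 30 min RT, then streptavidin donor plus nickel-chelate acceptor beads (GST acceptor beads for GST-tagged PHF23, JARID1A) 30 min RT dark. Protein-free His6-biotin peptide counterscreen.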

The next test has as its target TP53-binding protein 1 (Homo sapiens, UniProt Q12888). Nature of the test: Inhibition of 53BP1 (unknown origin) after 30 mins by AlphaScreen assay. The gist of the method:
(§2)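 AlphaScreen competition with histone peptide. Compounds in 3-fold, 10-point dilutions, top 10 or 30 μM; buffer 20 mM Tris pH 8.0, 25 mM NaCl, 2 mM DTT, 0.05% Tween-20. Protein-peptide mix 30 min RT, then streptavidin donor plus nickel-chelate acceptor beads (GST acceptor beads for GST-tagged PHF23, JARID1A) 30 min RT dark. […] Protein-free His6-biotin peptide counterscreen.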
(In general: Alpha assays give light when donor and acceptor beads are brought close together.)

The target in test [1] is T1, E3 ubiquitin-protein ligase UHRF1 (Homo sapiens, UniProt Q96T88).
T1 sequence (Q96T88 whole entry): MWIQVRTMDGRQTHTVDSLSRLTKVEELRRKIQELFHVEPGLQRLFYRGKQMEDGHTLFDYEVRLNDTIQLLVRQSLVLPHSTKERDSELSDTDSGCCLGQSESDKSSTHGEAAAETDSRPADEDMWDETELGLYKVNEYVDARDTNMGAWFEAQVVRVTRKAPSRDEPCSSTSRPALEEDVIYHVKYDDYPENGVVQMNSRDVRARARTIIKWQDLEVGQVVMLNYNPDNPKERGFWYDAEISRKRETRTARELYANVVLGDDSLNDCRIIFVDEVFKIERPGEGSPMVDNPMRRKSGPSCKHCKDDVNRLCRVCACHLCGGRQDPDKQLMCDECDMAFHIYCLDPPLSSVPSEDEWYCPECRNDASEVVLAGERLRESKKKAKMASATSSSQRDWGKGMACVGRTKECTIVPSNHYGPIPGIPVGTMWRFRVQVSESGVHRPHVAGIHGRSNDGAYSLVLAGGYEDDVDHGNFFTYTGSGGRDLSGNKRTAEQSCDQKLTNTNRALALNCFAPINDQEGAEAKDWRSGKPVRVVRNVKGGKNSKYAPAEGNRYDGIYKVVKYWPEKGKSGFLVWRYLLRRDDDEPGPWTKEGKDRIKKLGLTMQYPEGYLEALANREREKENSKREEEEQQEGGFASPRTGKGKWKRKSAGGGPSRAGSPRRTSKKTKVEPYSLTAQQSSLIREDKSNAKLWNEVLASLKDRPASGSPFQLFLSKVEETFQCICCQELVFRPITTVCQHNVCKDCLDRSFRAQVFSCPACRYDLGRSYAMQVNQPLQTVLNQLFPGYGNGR
Put plainly: Inhibition of UHRF1 (unknown origin) after 30 mins by AlphaScreen assay. The gist of the method:
as §2

Test [2] concerns the target MBT domain-containing protein 1 (Homo sapiens, UniProt Q05BQ5). Nature of the test: Inhibition of MBTD1 (unknown origin) after 30 mins by AlphaScreen assay. The gist of the method:
as §1

Test [3] addresses T2, Lethal(3)malignant brain tumor-like protein 4 (Homo sapiens, UniProt Q8NA19).
T2 sequence (Q8NA19 whole entry): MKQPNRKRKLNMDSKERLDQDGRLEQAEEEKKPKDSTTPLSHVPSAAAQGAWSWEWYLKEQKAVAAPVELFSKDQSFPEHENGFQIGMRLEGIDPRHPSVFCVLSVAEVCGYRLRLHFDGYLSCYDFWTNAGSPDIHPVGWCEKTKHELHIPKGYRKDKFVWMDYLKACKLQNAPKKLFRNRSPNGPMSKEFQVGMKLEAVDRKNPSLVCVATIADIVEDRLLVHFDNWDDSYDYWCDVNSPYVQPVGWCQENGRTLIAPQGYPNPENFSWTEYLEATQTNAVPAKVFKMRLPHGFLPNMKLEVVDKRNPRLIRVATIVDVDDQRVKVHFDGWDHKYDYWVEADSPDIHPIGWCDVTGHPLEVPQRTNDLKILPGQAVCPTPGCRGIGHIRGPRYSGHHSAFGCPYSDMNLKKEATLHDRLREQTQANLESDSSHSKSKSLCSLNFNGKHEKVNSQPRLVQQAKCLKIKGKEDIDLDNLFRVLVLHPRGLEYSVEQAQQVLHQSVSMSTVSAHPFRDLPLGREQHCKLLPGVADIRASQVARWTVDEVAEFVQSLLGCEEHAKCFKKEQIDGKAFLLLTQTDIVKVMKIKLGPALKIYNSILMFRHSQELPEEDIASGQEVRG
Nature of the test: Inhibition of L3MBTL4 (unknown origin) after 30 mins by AlphaScreen assay. The gist of the method: as §1

The target of test [4] is T3, Lethal(3)malignant brain tumor-like protein 3 (Homo sapiens, UniProt Q96JM7).
T3 sequence (Q96JM7 whole entry): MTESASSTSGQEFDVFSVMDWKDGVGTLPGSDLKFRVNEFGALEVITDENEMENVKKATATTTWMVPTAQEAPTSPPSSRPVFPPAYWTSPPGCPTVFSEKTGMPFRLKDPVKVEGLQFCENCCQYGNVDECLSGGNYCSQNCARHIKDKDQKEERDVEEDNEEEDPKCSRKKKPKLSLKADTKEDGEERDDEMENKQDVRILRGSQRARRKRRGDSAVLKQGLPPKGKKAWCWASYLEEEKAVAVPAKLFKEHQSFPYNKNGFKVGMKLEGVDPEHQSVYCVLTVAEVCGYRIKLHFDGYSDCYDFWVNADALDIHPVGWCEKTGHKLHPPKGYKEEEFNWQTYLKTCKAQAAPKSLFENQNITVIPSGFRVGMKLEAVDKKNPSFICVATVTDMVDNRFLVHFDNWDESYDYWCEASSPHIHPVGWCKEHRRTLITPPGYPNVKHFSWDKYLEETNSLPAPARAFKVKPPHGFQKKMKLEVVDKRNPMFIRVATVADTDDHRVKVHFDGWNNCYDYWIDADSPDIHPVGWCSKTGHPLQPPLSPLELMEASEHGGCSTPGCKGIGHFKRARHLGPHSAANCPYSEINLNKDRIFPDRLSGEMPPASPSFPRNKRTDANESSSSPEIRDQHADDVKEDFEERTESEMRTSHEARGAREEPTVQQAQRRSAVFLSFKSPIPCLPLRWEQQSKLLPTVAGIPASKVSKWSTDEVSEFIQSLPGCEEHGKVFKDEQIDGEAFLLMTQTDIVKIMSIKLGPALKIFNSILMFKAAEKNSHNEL
Nature of the test: Inhibition of L3MBTL3 (unknown origin) after 30 mins by AlphaScreen assay. The gist of the method:
as §1

Test [5] deals with T3, Lethal(3)malignant brain tumor-like protein 3. Nature of the test: Inhibition of L3MBTL3 (unknown origin) using H4K20me2 as substrate after 30 mins by LNCE-TR-FRET assay.

Bounds are passed on as bounds.

Chain of PHD finger protein 23 (Q9BUL5 whole entry): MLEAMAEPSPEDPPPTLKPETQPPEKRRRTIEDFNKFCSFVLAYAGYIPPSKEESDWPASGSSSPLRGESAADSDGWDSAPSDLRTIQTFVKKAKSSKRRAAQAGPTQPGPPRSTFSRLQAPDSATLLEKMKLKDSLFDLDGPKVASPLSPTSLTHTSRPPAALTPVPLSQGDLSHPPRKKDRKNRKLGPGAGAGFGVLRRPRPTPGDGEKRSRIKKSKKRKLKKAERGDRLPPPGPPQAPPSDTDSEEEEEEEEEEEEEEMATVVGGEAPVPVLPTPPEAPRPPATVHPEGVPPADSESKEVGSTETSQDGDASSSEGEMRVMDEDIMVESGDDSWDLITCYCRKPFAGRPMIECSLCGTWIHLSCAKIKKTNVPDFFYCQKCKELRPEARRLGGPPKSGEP
Chain of MBT domain-containing protein 1 (Q05BQ5 whole entry, the tested form may be a part): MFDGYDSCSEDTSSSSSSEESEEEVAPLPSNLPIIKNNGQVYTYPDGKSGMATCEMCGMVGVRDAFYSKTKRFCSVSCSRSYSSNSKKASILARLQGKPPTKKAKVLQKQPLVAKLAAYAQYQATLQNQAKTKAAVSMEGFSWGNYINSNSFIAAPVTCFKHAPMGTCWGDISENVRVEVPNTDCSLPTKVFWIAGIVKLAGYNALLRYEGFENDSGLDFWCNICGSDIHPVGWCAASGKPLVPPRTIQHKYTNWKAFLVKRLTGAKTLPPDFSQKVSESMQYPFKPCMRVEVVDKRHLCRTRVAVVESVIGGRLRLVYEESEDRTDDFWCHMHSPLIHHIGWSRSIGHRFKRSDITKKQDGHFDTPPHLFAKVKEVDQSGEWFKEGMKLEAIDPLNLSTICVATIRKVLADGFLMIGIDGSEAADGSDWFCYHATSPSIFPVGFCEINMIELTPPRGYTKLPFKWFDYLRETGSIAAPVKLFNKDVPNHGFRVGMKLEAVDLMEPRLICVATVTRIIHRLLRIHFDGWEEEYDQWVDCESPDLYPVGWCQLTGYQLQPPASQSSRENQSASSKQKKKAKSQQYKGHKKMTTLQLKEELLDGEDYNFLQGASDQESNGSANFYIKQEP
Chain of TP53-binding protein 1 (Q12888 whole entry): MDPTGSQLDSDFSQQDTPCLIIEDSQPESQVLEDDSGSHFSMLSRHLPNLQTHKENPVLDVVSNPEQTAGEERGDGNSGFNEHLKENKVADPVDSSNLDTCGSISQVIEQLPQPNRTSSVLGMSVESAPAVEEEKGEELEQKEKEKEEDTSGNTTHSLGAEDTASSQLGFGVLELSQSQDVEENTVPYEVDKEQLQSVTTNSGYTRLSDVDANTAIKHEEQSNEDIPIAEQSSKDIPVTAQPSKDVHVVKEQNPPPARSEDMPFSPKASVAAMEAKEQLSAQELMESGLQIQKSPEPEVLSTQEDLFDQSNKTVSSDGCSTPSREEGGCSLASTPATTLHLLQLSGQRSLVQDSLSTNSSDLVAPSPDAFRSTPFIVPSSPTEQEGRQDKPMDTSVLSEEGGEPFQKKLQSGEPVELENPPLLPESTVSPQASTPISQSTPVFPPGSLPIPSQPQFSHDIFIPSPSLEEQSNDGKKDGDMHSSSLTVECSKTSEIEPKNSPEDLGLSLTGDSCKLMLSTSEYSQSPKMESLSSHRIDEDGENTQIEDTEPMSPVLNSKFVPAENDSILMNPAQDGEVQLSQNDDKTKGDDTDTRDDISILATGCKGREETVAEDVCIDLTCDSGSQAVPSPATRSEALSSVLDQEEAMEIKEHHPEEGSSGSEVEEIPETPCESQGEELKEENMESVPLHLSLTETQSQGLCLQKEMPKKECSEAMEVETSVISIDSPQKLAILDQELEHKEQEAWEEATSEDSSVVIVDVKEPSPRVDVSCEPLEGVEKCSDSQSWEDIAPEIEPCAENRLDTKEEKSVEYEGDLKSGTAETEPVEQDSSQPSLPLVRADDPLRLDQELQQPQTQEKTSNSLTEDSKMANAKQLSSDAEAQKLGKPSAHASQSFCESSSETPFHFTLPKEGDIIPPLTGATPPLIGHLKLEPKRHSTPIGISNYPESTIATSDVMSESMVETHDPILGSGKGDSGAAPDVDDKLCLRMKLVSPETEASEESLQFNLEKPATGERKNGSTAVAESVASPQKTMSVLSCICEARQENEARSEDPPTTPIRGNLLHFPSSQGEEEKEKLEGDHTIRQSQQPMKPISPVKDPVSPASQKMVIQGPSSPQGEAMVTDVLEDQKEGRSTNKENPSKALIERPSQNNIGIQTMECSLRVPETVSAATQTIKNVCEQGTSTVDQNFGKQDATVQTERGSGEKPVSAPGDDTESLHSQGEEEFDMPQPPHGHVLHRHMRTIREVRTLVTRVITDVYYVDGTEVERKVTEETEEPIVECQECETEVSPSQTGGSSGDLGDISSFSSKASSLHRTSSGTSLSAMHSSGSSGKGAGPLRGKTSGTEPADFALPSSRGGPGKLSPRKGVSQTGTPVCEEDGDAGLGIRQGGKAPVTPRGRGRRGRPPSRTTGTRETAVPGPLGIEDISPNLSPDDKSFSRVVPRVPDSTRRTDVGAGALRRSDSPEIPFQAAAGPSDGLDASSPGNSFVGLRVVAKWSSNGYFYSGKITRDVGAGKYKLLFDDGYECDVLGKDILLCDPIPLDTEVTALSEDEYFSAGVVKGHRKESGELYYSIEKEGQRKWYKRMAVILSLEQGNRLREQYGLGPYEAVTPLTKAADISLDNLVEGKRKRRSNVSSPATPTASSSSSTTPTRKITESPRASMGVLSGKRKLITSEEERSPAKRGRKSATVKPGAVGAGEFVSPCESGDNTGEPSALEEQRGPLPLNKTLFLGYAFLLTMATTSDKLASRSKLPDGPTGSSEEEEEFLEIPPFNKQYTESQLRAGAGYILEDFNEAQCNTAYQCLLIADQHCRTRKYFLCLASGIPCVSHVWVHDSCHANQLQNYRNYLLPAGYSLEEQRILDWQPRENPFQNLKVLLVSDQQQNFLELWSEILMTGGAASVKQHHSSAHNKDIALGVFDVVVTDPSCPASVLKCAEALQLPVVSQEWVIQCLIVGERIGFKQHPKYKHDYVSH

In general, IC50 refers to the midpoint of a concentration-inhibition curve. For the compound `O=C(c1ccc(N2CCC(N3CCCC3)CC2)cc1)N1CCC(N2CCCC2)CC1`, the IC50 was more than 10 µM on PHD finger protein 23; 7.4 µM on TP53-binding protein 1; more than 10 µM in test [1]; 8.2 µM in test [2]; 8.4 µM in test [3]; 0.17 µM in test [4]. The same compound returned an IC50 in test [5] of 0.15 µM.

With `O=C(c1ccc(C(=O)N2CCC(N3CCC3)CC2)cc1)N1CCC(N2CCC2)CC1`, the IC50 against PHD finger protein 23 is more than 10 µM; at TP53-binding protein 1 it was more than 10 µM; in test [1] it was more than 10 µM; in test [2], more than 10 µM; in test [3], more than 10 µM; in test [4], 0.4 µM. Besides, the midpoint of inhibition in test [5], the IC50, lay at 0.35 µM.

With `O=C(c1ccc(C(=O)N2CC3CNCC3C2)cc1)N1CCC(N2CCCC2)CC1` (stereo not given), the IC50 was more than 10 µM at PHD finger protein 23; more than 10 µM at TP53-binding protein 1; more than 10 µM in test [1]; more than 10 µM in test [2]; more than 10 µM in test [3]; 3.1 µM in test [4]. This compound also gave an IC50 in test [5] of 3.5 µM.

With `CN1CCCC1C1CCN(C(=O)c2ccc(C(=O)N3CCC(C4CCCN4C)CC3)cc2)CC1` (stereo not given), the IC50 against PHD finger protein 23 was more than 10 µM; on TP53-binding protein 1 it was more than 10 µM; in test [1], more than 10 µM; in test [2], more than 10 µM; in test [3] it was more than 10 µM; in test [4], 1.7 µM. This compound also registered an IC50 in test [5] of 1.9 µM.

As to `O=C(c1ccc(C(=O)N2CCC(N3CCCC3)CC2)cc1)N1CCCC(N2CCCC2)CC1` (stereo not given), the IC50 against PHD finger protein 23 was more than 10 µM; on TP53-binding protein 1, more than 10 µM; in test [1], more than 10 µM; in test [2], more than 10 µM; in test [3], more than 10 µM; in test [4] it was 0.096 µM. Also, the half-maximal inhibitory concentration (IC50) in test [5] was found to be 0.074 µM.

The record behind these values is ChEMBL document CHEMBL2424619, “Small-molecule ligands of methyl-lysine binding proteins: optimization of selectivity for L3MBTL3” (J Med Chem, 2013).
